ABHD5 PLIN5 PPI: ABHD5-PLIN5 interaction inhibitors, primary screen, cell lysate, split luciferase complementation, luminescence. Split G. princeps luciferase complementation, 4 h. Perilipin-5 (Homo sapiens) + 1-acylglycerol-3-phosphate O-acyltransferase ABHD5 (Homo …. inhibition, % at 4 µM. hit rate 0.78% among 360,000;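 active = inhibition above the mean inhibition across every tested compound plus 3 SD, cut at about 22% in these data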;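 also: 0% = DMSO only wells and the 100% control is not disclosed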
RBBP9 inh: human RBBP9 inhibitors, primary screen, biochemical, fluorescence polarization, FP-Rh probe, HTS; Serine hydrolase RBBP9 (Homo sapiens), O75884; recombinant RBBP9; inhibition, % at 7.94 µM; hit rate 0.2% among 220,000;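 active = inhibition above the campaign mean of all tested compounds plus 3 SD, cut at about 14% in these data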;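 also: plate controls were DMSO wells with RBBP9 for no effect and wells lacking RBBP9 protein for full effect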
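System: RBBP9 protein / Buffer or medium: Tris/NaCl buffer pH 8.0 with 0.1% Pluronic / Probe or stimulus: Serine-hydrolase probe FP-Rh, 375 nM pre-mixing / Dosing: 7.94 µM single dose, 0.794% DMSO / Times: enzyme-compound preincubation 30 min, then probe labeling 45 min, 25 °C / Technique: fluorescence polarization (mP), excitation 525 nm, emission 598 nm / Replication: singlicate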
PRMT1 inh: PRMT1 methyltransferase inhibitors, primary screen, biochemical, fluorescence polarization; Protein arginine N-methyltransferase 1 (Homo sapiens), Q99873; recombinant PRMT1, activity-based probe fluorescence polarization; inhibition, % at 2.79 µM; hit rate 1.3% among 370,000; AID 652257, 2013;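 active = inhibition above about 21% made by adding two undisclosed values, limit read from the data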
Target sequence (Q99873 whole entry, looked up): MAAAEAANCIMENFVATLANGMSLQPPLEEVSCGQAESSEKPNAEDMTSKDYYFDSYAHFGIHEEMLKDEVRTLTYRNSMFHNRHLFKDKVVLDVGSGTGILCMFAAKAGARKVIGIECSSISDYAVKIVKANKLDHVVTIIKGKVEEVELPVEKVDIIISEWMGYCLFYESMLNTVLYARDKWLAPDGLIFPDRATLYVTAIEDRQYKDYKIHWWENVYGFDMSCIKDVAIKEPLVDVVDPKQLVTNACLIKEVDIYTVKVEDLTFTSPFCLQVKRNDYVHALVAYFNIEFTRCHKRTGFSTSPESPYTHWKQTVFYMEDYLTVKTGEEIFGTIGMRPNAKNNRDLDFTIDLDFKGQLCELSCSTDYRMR
UHRF1 MBD2 ctr: UHRF1 methylated DNA binding inhibitors, primary screen, counter-screen for MBD2 inhibitor project, biochemical, TR-FRET, human UHRF1, single concentration; AID 687016, 2013; hit rate 0.75% among 370,000; UHRF1 binding to methylated oligo; E3 ubiquitin-protein ligase UHRF1 (Homo sapiens), Q96T88; inhibition, % at 4.4 µM; in the data active = inhibition above about 21%;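 also: UHRF1 SRA domain binding a hemimethylated CpG hairpin DNA probe; 0% = median of test compound wells and 100% = reference inhibitor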
LEDGF integ inh: blockers of LEDGF/p75-dependent integrase strand transfer – biochemical, TR-FRET, high throughput, primary screen; HIV-1 integrase (with human LEDGF/p75); TR-FRET IN-LEDGF/p75 DNA integration, Eu/Cy5; inhibition, % at 3.7 µM; hit rate 0.64% among 370,000; AID 743269, 2014;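 active = inhibition above the screen-wide mean plus 3 SD, cut at about 13% in these data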;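 also: signal is the Cy5 over europium emission ratio at 671 and 618 nm; 0% = plate median of compound wells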
MBD2 inh: inhibitors of MBD2 binding to methylated DNA, primary screen, biochemical, TR-FRET, DNA-binding domain, human | inhibition, % at 4.4 µM | hit rate 0.31% among 370,000 | MBD2 binding to methylated oligonucleotide | AID 686964, 2013 | Methyl-CpG-binding domain protein 2 (Homo sapiens), Q9UBB5; in the data active = inhibition above about 13%
IN multimer act: HIV-1 IN multimer formation enhancers, counter-screen for LEDGF/p75 integration inhibitor project, biochemical, TR-FRET. shares compounds with LEDGF integ inh. TR-FRET HIV-1 integrase multimerization. activation, % at 7.7 µM. hit rate 17% among 2,000; in the data active = activation above about 8.9%
TR-FRET interf: TR-FRET optical interference artefacts, confirmation, artefact control for LEDGF/p75-dependent integration inhibitor project, biochemical, HIV-1 IN multimerization; 2,000 tested, under 10 active; inhibition, % at 7.7 µM; shares compounds with LEDGF integ inh; TR-FRET optical interference counterscreen; AID 1053135, 2014;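 active = inhibition above the mean over all tested compounds plus 3 SD, which no compound reached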;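 also: 0% = integrase with antibodies and DMSO and 100% = antibodies without integrase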
LEDGF integ conf: inhibitors of HIV-1 IN-LEDGF/p75 DNA integration, confirmation, biochemical, TR-FRET; AID 1053136, 2014; shares compounds with LEDGF integ inh; TR-FRET LEDGF/p75-dependent HIV-1 integration; hit rate 36% among 2,000; inhibition, % at 3.7 µM; in the data active = inhibition above about 14%
The depositor's hits bear a star. Compounds with a hit are over-represented: about 3.1% of the library has one in this group of screens.

`CCN1CCN(c2cc(C)c3cc(NC(=S)N4CCOCC4)ccc3n2)CC1` gave ABHD5 PLIN5 PPI 5.7, RBBP9 inh 2.9, PRMT1 inh -3.7, UHRF1 MBD2 ctr -1.5, LEDGF integ inh 21.1*, MBD2 inh 5.5, IN multimer act 0.5, TR-FRET interf -2.5 and LEDGF integ conf -5.7.
For CC(C)CC(=O)c1c(O)cc(O)c2c1OC1=C(C(=O)C(C)(C)C(=O)C1(C)C)C2CC(C)C (stereo not drawn) the results were PRMT1 inh 19.5, UHRF1 MBD2 ctr -0.7, LEDGF integ inh -3.2 and MBD2 inh 0.5.
Screening CC(C)(C)S(=O)N1C[C@@H]2CC(=O)C=C2[C@H]1CCO (stereo partly drawn) returned PRMT1 inh 4.4, UHRF1 MBD2 ctr 16.3, LEDGF integ inh -1.3 and MBD2 inh 2.1.
Screening Cc1sc2ncnc(SCC(=O)N3CCCC3=O)c2c1C returned ABHD5 PLIN5 PPI -1.4, RBBP9 inh 1.0, PRMT1 inh -2.2, UHRF1 MBD2 ctr -1.8, LEDGF integ inh 60.8*, MBD2 inh -2.4, IN multimer act 1.4, TR-FRET interf -7.0 and LEDGF integ conf -0.1.
For COC(=O)c1sccc1N/C=C(\C#N)S(=O)(=O)C(C)(C)C the results were ABHD5 PLIN5 PPI -11.9, RBBP9 inh 3.2, PRMT1 inh 2.9, UHRF1 MBD2 ctr 1.5, LEDGF integ inh 78.8*, MBD2 inh -0.8, IN multimer act 0.0, TR-FRET interf 0.1 and LEDGF integ conf 0.5.
`Cc1ccc(NC(=O)CCc2ccccc2)cc1C` gave ABHD5 PLIN5 PPI -4.9, PRMT1 inh 1.9, UHRF1 MBD2 ctr -2.7, LEDGF integ inh 72.4*, MBD2 inh -1.2, IN multimer act -0.5, TR-FRET interf 2.4 and LEDGF integ conf -1.1.
Screening CC(=O)N[C@H]1C[C@@H]2O[C@H](CO)CC[C@@H]2O[C@@H]1CCc1ccc(-c2ccc(F)cc2)cc1 returned PRMT1 inh 0.5, UHRF1 MBD2 ctr 3.7, LEDGF integ inh 4.4 and MBD2 inh 4.5.
CCCCOCCCNC(=O)C[C@H]1C[C@@]2(C(=O)OCC)CCCC3=C2N(CCC3)C1=O was read as PRMT1 inh -5.1, UHRF1 MBD2 ctr -1.2, LEDGF integ inh 4.1 and MBD2 inh -4.5.
For C=CCN1C(=O)/C(=C\c2cccs2)C(C(=O)OC)=C1C the results were ABHD5 PLIN5 PPI -3.5, RBBP9 inh 11.1, PRMT1 inh -2.1, UHRF1 MBD2 ctr -1.3, LEDGF integ inh -0.4 and MBD2 inh -3.1.
`COC(CNC(=O)[C@H](Cc1c[nH]c2ccccc12)NC1(C(=O)NC2CCCCC2)CCCCC1)OC` gave PRMT1 inh 8.3, UHRF1 MBD2 ctr 0.0, LEDGF integ inh -2.7 and MBD2 inh -0.1.
COC(=O)C(C(C)=O)C1=C/C(=N\S(=O)(=O)c2ccc(C)cc2)c2ccccc2C1=O (stereo not drawn) was read as ABHD5 PLIN5 PPI -4.6 and RBBP9 inh 3.9.
Screening Cc1csc(NC(=O)c2cc(-c3ccco3)nc3ccccc23)n1 returned ABHD5 PLIN5 PPI 5.9, RBBP9 inh -9.6, PRMT1 inh 23.5*, UHRF1 MBD2 ctr 14.0, LEDGF integ inh 26.0*, MBD2 inh 5.4, IN multimer act 11.2*, TR-FRET interf -56.2 and LEDGF integ conf 48.0*.

From PubChem BioAssay
